Test results published in ChEMBL document CHEMBL1687901 (J Med Chem, 2011).
≈ marks a conversion by molar mass, not a printed value.

Experiments:
Escherichia coli [1] = experiment: Antibacterial activity against Escherichia coli ATCC 25922 by CLSI M07-A8 method; format: functional
Staphylococcus aureus [2] = experiment: Antibacterial activity against tetracycline-resistant Staphylococcus aureus isolate 161 harboring tet(M) gene by CLSI M07-A8 method; format: functional
How it was run: (§1)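 MICs were determined by CLSI broth microdilution in freshly prepared cation-adjusted Mueller Hinton broth, kept at 4 °C before use. Defibrinated horse blood was added as appropriate. Runs met QC ranges for comparator antibiotics with ATCC quality control strains.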

Escherichia coli [3] = experiment: Antibacterial activity against Escherichia coli ATCC 25922 infected in iv dosed mouse septicemia model assessed as mouse protection after 48 hrs; format: functional; details: ATCC 25922, iv, read-out: PD50
How it was run: (§2)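 Mice were challenged intraperitoneally with bacteria mixed with 5% mucin. For S. aureus ATCC 13709 (Smith) the inoculum was 2.1 × 10^6 cfu/mouse, and for E. coli ATCC 25922 it was 2.0 × 10^7 cfu/mouse. PD50 in mg/kg was calculated from survival at 48 h.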

Haemophilus influenzae = experiment: Antibacterial activity against Haemophilus influenzae by CLSI M07-A8 method; format: functional
Staphylococcus aureus [4] = experiment: Antibacterial activity against wild type Staphylococcus aureus Smith ATCC 13709 by CLSI M07-A8 method; format: functional
Klebsiella pneumoniae = experiment: Antibacterial activity against Klebsiella pneumoniae ATCC 13883 by CLSI M07-A8 method; format: functional
Streptococcus pneumoniae [5] = experiment: Antibacterial activity against tetracycline-resistant Streptococcus pneumoniae isolate 160 harboring tet(M) gene by CLSI M07-A8 method; format: functional; how it was run: as §1
Rattus norvegicus = experiment: Oral bioavailability in Sprague-Dawley rat at 1 mg/kg, iv and 10 mg/kg, po; format: ADME, organism-based; details: in vivo
Escherichia coli [6] = experiment: Antibacterial activity against tetracycline-resistant Escherichia coli isolate 155 harboring tet(A) gene by CLSI M07-A8 method; format: functional
How it was run: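 MICs were determined by CLSI broth microdilution in freshly prepared cation-adjusted Mueller Hinton broth, kept at 4 °C before use. Defibrinated horse blood was added as appropriate. The highest concentration tested was 32 μg/mL. Runs met QC ranges for comparator antibiotics with ATCC quality control strains.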

Staphylococcus aureus [7] = experiment: Antibacterial activity against Staphylococcus aureus ATCC 13709 infected in mouse septicemia model assessed as mouse survival at 0.05 to 10 mg/kg, iv after 48 hrs; details: dose mg/kg 0.05-10
Staphylococcus aureus [8] = experiment: Antibacterial activity against Staphylococcus aureus ATCC 13709 infected in iv dosed mouse septicemia model assessed as mouse protection after 48 hrs; format: functional; details: ATCC 13709, iv, read-out: PD50; how it was run: as §2
Streptococcus pneumoniae [9] = experiment: Antibacterial activity against Streptococcus pneumoniae by CLSI M07-A8 method; format: functional
Escherichia coli [10] = experiment: Inhibition of protein synthesis in Escherichia coli S30 extract by coupled transcription/translation assay; format: functional
How it was run: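 Coupled transcription/translation used an E. coli S30 extract with a firefly luciferase reporter. Compounds were diluted in water and tested as a three-point titration in duplicate. Reactions ran 1 h at 37 °C and were stopped on ice for 5 min, then luciferase substrate was added and luminescence read. Percent inhibition was calculated against uninhibited controls averaged per plate, and IC50 derived.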

Staphylococcus aureus [11] = experiment: Antibacterial activity against tetracycline-resistant Staphylococcus aureus isolate 158 harboring tet(K) gene by CLSI M07-A8 method; format: functional; how it was run: as §1
Staphylococcus aureus [12] = experiment: Antibacterial activity against Staphylococcus aureus by CLSI M07-A8 method; format: functional
in vivo = details: Sprague-Dawley, rat, iv, 1 mg/kg
Streptococcus pneumoniae [13] = experiment: Antibacterial activity against Streptococcus pneumoniae ATCC 49619 by CLSI M07-A8 method; format: functional
[14] = Half life in Sprague-Dawley rat at 1 mg/kg, iv and 10 mg/kg, po; format: ADME, organism-based; details: in vivo
[15] = Clearance in Sprague-Dawley rat at 1 mg/kg, iv and 10 mg/kg, po; format: ADME, organism-based; details: in vivo
[16] = AUC in Sprague-Dawley rat at 1 mg/kg, iv and 10 mg/kg, po; format: ADME, organism-based; details: plasma
Escherichia coli [17] = experiment: Antibacterial activity against Escherichia coli by CLSI M07-A8 method; format: functional

Structure (SMILES) | MIC (Escherichia coli [1]) [µg/mL] | MIC (Staphylococcus aureus [2]) [µg/mL] | ED50 (Escherichia coli [3]) [mg/kg] | MIC50 (Haemophilus influenzae) [µg/mL] | MIC90 (Haemophilus influenzae) [µg/mL] | MIC (Staphylococcus aureus [4]) [µg/mL] | MIC (Klebsiella pneumoniae) [µg/mL] | MIC (Streptococcus pneumoniae [5]) [µg/mL] | F (Rattus norvegicus) [%] | MIC (Escherichia coli [6]) [µg/mL] | ED50 (Staphylococcus aureus [8]) [mg/kg] | MIC50 (Streptococcus pneumoniae [9]) [µg/mL] | MIC90 (Streptococcus pneumoniae [9]) [µg/mL] | IC50 (Escherichia coli [10]) [µg/mL] | MIC (Staphylococcus aureus [11]) [µg/mL] | MIC50 (Staphylococcus aureus [12]) [µg/mL] | MIC90 (Staphylococcus aureus [12]) [µg/mL] | Vd (in vivo) [L/kg] | MIC (Streptococcus pneumoniae [13]) [µg/mL] | half-life [14] [h] | further results
CN(C)c1ncc(O)c2c1C[C@H]1C[C@H]3[C@H](N(C)C)C(O)=C(C(N)=O)C(=O)[C@@]3(O)C(O)=C1C2=O.Cl.Cl | 0.125 | 16 | 4.3 | 0.5 | 2 | 0.031 | 0.25 | 8 | 12.7 | > 32 | < 0.3 | 2 | 4 | 0.76 | 2 | ≤ 0.016 | 16 | 4.18 | 0.063 | 3.1 | Survival (Staphylococcus aureus [7]): 100%; MIC (Staphylococcus aureus [12]): ≤ 0.016 µg/mL; clearance [15]: 15.3 mL/min/kg; AUC [16]: 1090 ng·h/mL; MIC50 (Escherichia coli [17]): 0.25 µg/mL; MIC90 (Escherichia coli [17]): > 32 µg/mL
CN(C)c1cc(NC(=O)CNC(C)(C)C)c(O)c2c1C[C@H]1C[C@H]3[C@H](N(C)C)C(O)=C(C(N)=O)C(=O)[C@@]3(O)C(O)=C1C2=O [TIGECYCLINE] | 0.125 (≈ 0.213 µM) | 0.125 (≈ 0.213 µM) | 2.1 | 0.5 (≈ 0.854 µM) | 0.5 (≈ 0.854 µM) | 0.063 (≈ 0.108 µM) | 0.125 (≈ 0.213 µM) | 0.016 (≈ 0.0273 µM) | 1.1 | 0.5 (≈ 0.854 µM) | 0.35 | ≤ 0.016 | ≤ 0.016 | 0.47 (≈ 0.803 µM) | 0.063 (≈ 0.108 µM) | 0.063 (≈ 0.108 µM) | 1 (≈ 1.71 µM) | 6.12 | 0.016 (≈ 0.0273 µM) | 4.6 | MIC (Streptococcus pneumoniae [9]): ≤ 0.016 µg/mL; clearance [15]: 15.5 mL/min/kg; AUC [16]: 1050 ng·h/mL; MIC50 (Escherichia coli [17]): 0.25 µg/mL (≈ 0.427 µM); MIC90 (Escherichia coli [17]): 0.5 µg/mL (≈ 0.854 µM)
